Data on 4 compounds can be found in publication PMC5110367 (Nature chemical biology, 2016).

The target of test [1] is T1, Y464D-Ppara (Mus musculus, UniProt P23204, Y464D).
T1 sequence (P23204 1-468 Y464D): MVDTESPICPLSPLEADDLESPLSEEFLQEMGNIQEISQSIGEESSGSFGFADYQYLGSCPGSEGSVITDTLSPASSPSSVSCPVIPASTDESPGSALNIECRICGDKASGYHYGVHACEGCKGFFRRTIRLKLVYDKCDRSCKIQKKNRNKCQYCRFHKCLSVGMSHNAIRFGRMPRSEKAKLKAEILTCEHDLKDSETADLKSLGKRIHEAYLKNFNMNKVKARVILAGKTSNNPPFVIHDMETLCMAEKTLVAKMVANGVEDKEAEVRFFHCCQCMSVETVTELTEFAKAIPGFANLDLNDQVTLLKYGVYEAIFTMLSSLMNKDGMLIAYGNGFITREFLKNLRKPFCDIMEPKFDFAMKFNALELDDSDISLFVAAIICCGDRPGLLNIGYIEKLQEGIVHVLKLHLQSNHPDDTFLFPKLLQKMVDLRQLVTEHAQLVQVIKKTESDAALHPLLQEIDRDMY
The format is cell-based.

The test system of test [2] is PPRE-driven luciferase activity. Put plainly: PPRE-luciferase assay in Ppara-null astrocytes transduced with empty vector. The class given is cell-based, mouse. As to conditions: 4 h. The method, boiled down:
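Ppara-null astrocytes came from mixed glial cultures of 7-d-old pups. They were transduced 48 h with empty-vector lentivirions and transfected with tk-PPREx3-Luc reporter. After 24 h they were treated with different doses of test compound for 4 h, then luciferase activity was read. Values are mean ± SD of three independent experiments.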

In test [3] the target is T2, FL-Ppara (Mus musculus, UniProt P23204).
T2 sequence (P23204 1-468): T1 sequence (P23204 1-468 Y464D) with D464Y
The format is cell-based.

The subject of test [4] is Ppara-null hippocampal neurons. Nature of the test: Dendritic spine density. The class given is cell-based, mouse. Conditions: Ppara-null neurons transduced with lenti-FL-Ppara or lenti-Y464D-Ppara. Summed up: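 Ppara-null hippocampal neurons were taken from E18 fetuses and treated with 10 μM AraC to remove glia. They were differentiated 9–10 days, then transduced 48 h with lentivirions carrying GFP (vector), FL-Ppara or Y464D-Ppara. Neurons then received vehicle (DMSO) or test compound for 24 h. They were stained with Dylight-554-phalloidin, and spine density was scored by fluorescence microscopy.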

The target of test [5] is T3, Y314D/Y464D-Ppara (Mus musculus, UniProt P23204, Y314D/Y464D).
T3 sequence (P23204 1-468 Y314D/Y464D): T1 sequence (P23204 1-468 Y464D) with Y314D
The format is cell-based.

Test [6] addresses T4, Y314D-Ppara (Mus musculus, UniProt P23204, Y314D).
T4 sequence (P23204 1-468 Y314D): T1 sequence (P23204 1-468 Y464D) with Y314D, D464Y
The format is cell-based.

For test [7], the target named is T5, PPARγ (Mus musculus, UniProt P37238).
T5 sequence (P37238 1-505): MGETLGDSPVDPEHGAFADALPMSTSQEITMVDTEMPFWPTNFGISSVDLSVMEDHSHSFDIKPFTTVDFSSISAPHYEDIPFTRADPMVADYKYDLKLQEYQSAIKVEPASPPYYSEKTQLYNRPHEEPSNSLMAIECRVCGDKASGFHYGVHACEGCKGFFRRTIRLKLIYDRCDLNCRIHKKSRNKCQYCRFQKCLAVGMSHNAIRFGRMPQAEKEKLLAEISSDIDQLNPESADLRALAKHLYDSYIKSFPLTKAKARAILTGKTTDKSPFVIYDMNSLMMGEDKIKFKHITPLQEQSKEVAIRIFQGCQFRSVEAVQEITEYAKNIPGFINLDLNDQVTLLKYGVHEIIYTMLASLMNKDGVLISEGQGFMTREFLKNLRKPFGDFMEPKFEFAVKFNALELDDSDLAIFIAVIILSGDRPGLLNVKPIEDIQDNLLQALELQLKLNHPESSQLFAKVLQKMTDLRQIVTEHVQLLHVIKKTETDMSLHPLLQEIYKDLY
Put plainly: GW9662 against rosiglitazone-stimulated PPRE-luciferase in Pparb-null astrocytes. The format is cell-based. As to conditions: GW9662 30 min before rosiglitazone.

Substitutions are numbered along the chain they refer to. Where two headings read alike, the source gives them in different places.

`Cc1cccc(Nc2cc(Cl)nc(SCC(=O)O)n2)c1C` [WY14643, reference compound]: the PPRE-luciferase activity entry in test [1], in test [5] and in test [6] was “no luciferase activity” throughout. Besides, the PPRE-driven luciferase activity entry in test [2] is “unable to induce PPRE-luciferase activity”. In addition, the PPRE-luciferase reporter activity entry in test [3] was “markedly induced PPRE-luciferase activity”. For the same compound, the “density of dendritic spines” value in test [4] is “stimulated the density of spines only when Ppara-null neurons were transduced with lenti-FL-Ppara, but not lenti-Y464D-Ppara”.
`O=C(Nc1ccccc1)c1cc([N+](=O)[O-])ccc1Cl` [GW9662]: the “effect on rosiglitazone-mediated PPRE-luciferase activity” value in test [7] is “Inhibition of rosiglitazone-mediated increase in PPRE-luciferase activity”.
As to `CCOC(=O)C(C)(C)Oc1ccc(Cl)cc1` [clofibrate, reference compound], the PPRE-luciferase activity entry is “no luciferase activity” in test [1] (Ppara-null astrocytes transduced with lenti-Y464D-Ppara, 4 h); “no luciferase activity” in test [5] (Ppara-null astrocytes transduced with lenti-Y314D/Y464D-Ppara, 4 h); “no luciferase activity” in test [6] (Ppara-null astrocytes transduced with lenti-Y314D-Ppara, 4 h). For the same compound, the PPRE-driven luciferase activity entry in test [2] is “unable to induce PPRE-luciferase activity”. The PPRE-luciferase reporter activity result in test [3] (Ppara-null astrocytes transduced with lenti-FL-Ppara, 4 h) is “markedly induced PPRE-luciferase activity”.
`CC(C)OC(=O)C(C)(C)Oc1ccc(C(=O)c2ccc(Cl)cc2)cc1` [fenofibrate]: in test [2], the PPRE-driven luciferase activity result is recorded as “unable to induce PPRE-luciferase activity”.
